In ChEMBL document CHEMBL1155468, “Syntheses and evaluation of anticonvulsant profile and teratogenicity of novel amide derivatives of branched aliphatic carboxylic acids with 4-aminobenzensulfonamide” (J Med Chem, 2010):
Activity calls are given as the source filed them. The rule behind the calls is not given here.

Legend:
Mus musculus [1] = assay: Anticonvulsant activity in CF1 albino mouse assessed as inhibition of maximal electroshock-induced seizures at 300 mg/kg, ip after 0.5 hrs; assay type: functional, organism-based; parameters: dose 300 mg/kg
Outline: (§1)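 Test compounds suspended in 0.5% methylcellulose and given ip to adult male CF no. 1 albino mice (18-25 g) at 0.01 mL/g body weight before maximal electroshock challenge.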

Mus musculus [2] = assay: Neurotoxicity in CF1 albino mouse assessed as motor impairment at 300 mg/kg, ip after 4 hrs; assay type: toxicity, organism-based; parameters: dose 300 mg/kg, route intraperitoneal; settings: in vivo
Mus musculus [3] = assay: Anticonvulsant activity in CF1 albino mouse assessed as inhibition of subcutaneous pentylenetetrazole-induced seizures at 300 mg/kg, ip after 4 hrs; assay type: functional, organism-based; parameters: dose 300 mg/kg
Outline: (§2)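 Adult male CF no. 1 albino mice (18-25 g) dosed ip with compound suspended in 0.5% methylcellulose (0.01 mL/g). Convulsant: pentylenetetrazol dissolved in 0.9% saline as a 0.85% solution for mice, given subcutaneously.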

Mus musculus [4] = assay: Anticonvulsant activity in CF1 albino mouse assessed as inhibition of subcutaneous pentylenetetrazole-induced seizures at 30 mg/kg, ip after 4 hrs; assay type: functional, organism-based; parameters: dose 30 mg/kg; outline: as §2
Mus musculus [5] = assay: Anticonvulsant activity in CF1 albino mouse assessed as inhibition of maximal electroshock-induced seizures at 30 mg/kg, ip after 4 hrs; assay type: functional, organism-based; parameters: dose 30 mg/kg; outline: as §1
Mus musculus [6] = assay: Anticonvulsant activity in CF1 albino mouse assessed as inhibition of maximal electroshock-induced seizures at 300 mg/kg, ip after 4 hrs; assay type: functional, organism-based; parameters: dose 300 mg/kg; outline: as §1
Mus musculus [7] = assay: Anticonvulsant activity in CF1 albino mouse assessed as inhibition of subcutaneous pentylenetetrazole-induced seizures at 100 mg/kg, ip after 0.5 hrs; assay type: functional, organism-based; parameters: dose 100 mg/kg; outline: as §2
Rattus norvegicus [8] = assay: Anticonvulsant activity in Sprague-Dawley rat assessed as inhibition of maximal electroshock-induced seizures at 30 mg/kg, po after 1 hr
Mus musculus [9] = assay: Anticonvulsant activity in CF1 albino mouse assessed as inhibition of subcutaneous pentylenetetrazole-induced seizures at 300 mg/kg, ip after 0.5 hrs; assay type: functional, organism-based; parameters: dose 300 mg/kg; outline: as §2
Mus musculus [10] = assay: Neurotoxicity in CF1 albino mouse assessed as motor impairment at 100 mg/kg, ip after 4 hrs; assay type: toxicity, organism-based; parameters: dose 100 mg/kg, route intraperitoneal; settings: in vivo
Rattus norvegicus [11] = assay: Anticonvulsant activity in Sprague-Dawley rat assessed as inhibition of maximal electroshock-induced seizures at 30 mg/kg, po after 15 mins
Rattus norvegicus [12] = assay: Anticonvulsant activity in Sprague-Dawley rat assessed as inhibition of maximal electroshock-induced seizures at 30 mg/kg, po after 30 mins
Mus musculus [13] = assay: Neurotoxicity in CF1 albino mouse assessed as motor impairment at 30 mg/kg, ip after 0.5 hrs; assay type: toxicity, organism-based; parameters: dose 30 mg/kg, route intraperitoneal; settings: in vivo
Mus musculus [14] = assay: Neurotoxicity in CF1 albino mouse assessed as motor impairment at 30 mg/kg, ip after 4 hrs; assay type: toxicity, organism-based; parameters: dose 30 mg/kg, route intraperitoneal; settings: in vivo
Mus musculus [15] = assay: Anticonvulsant activity in CF1 albino mouse assessed as inhibition of subcutaneous pentylenetetrazole-induced seizures at 100 mg/kg, ip after 4 hrs; assay type: functional, organism-based; parameters: dose 100 mg/kg; outline: as §2
Mus musculus [16] = assay: Anticonvulsant activity in CF1 albino mouse assessed as inhibition of maximal electroshock-induced seizures at 30 mg/kg, ip after 0.5 hrs; assay type: functional, organism-based; parameters: dose 30 mg/kg; outline: as §1
Mus musculus [17] = assay: Neurotoxicity in CF1 albino mouse assessed as motor impairment at 300 mg/kg, ip after 0.5 hrs; assay type: toxicity, organism-based; parameters: dose 300 mg/kg, route intraperitoneal; settings: in vivo
Mus musculus [18] = assay: Neurotoxicity in CF1 albino mouse assessed as motor impairment at 100 mg/kg, ip after 0.5 hrs; assay type: toxicity, organism-based; parameters: dose 100 mg/kg, route intraperitoneal; settings: in vivo
Mus musculus [19] = assay: Anticonvulsant activity in CF1 albino mouse assessed as inhibition of maximal electroshock-induced seizures at 100 mg/kg, ip after 0.5 hrs; assay type: functional, organism-based; parameters: dose 100 mg/kg; outline: as §1
Rattus norvegicus [20] = assay: Neurotoxicity in Sprague-Dawley rat assessed as motor impairment at 30 mg/kg, po after 0.25 to 4 hrs; settings: in vivo
Mus musculus [21] = assay: Anticonvulsant activity in CF1 albino mouse assessed as inhibition of subcutaneous pentylenetetrazole-induced seizures at 30 mg/kg, ip after 0.5 hrs; assay type: functional, organism-based; parameters: dose 30 mg/kg; outline: as §2
Rattus norvegicus [22] = assay: Anticonvulsant activity in po dosed rat assessed as inhibition of maximal electroshock-induced seizures
Rattus norvegicus [23] = assay: Anticonvulsant activity in Sprague-Dawley rat assessed as inhibition of maximal electroshock-induced seizures at 30 mg/kg, po after 2 hrs
Mus musculus [24] = assay: Anticonvulsant activity in CF1 albino mouse assessed as inhibition of maximal electroshock-induced seizures at 100 mg/kg, ip after 4 hrs; assay type: functional, organism-based; parameters: dose 100 mg/kg; outline: as §1
Rattus norvegicus [25] = assay: Anticonvulsant activity in Sprague-Dawley rat assessed as inhibition of maximal electroshock-induced seizures at 30 mg/kg, po after 4 hrs
Rattus norvegicus [26] = species on record: Rattus norvegicus; assay: Protective index, ratio of TD50 for rat to ED50 for maximal electroshock-induced rat seizure model

| SMILES | Activity (Mus musculus [1]) | Activity (Mus musculus [2]) | Activity (Mus musculus [3]) | Activity (Mus musculus [4]) | Activity (Mus musculus [5]) | Activity (Mus musculus [6]) | Activity (Mus musculus [7]) | Activity (Mus musculus [9]) | Activity (Mus musculus [10]) | Activity (Rattus norvegicus [11]) | Activity (Rattus norvegicus [12]) | Activity (Mus musculus [13]) | Activity (Mus musculus [14]) | Activity (Mus musculus [15]) | Activity (Mus musculus [16]) | Activity (Mus musculus [17]) | Activity (Mus musculus [18]) | Activity (Mus musculus [19]) | Activity (Rattus norvegicus [20]) | Activity (Mus musculus [21]) | other results |
| --- | --- | --- | --- | --- | --- | --- | --- | --- | --- | --- | --- | --- | --- | --- | --- | --- | --- | --- | --- | --- | --- |
| CCC(C(=O)Nc1ccc(S(N)(=O)=O)cc1)C(C)(C)C (centres undefined) | inactive | Non-toxic | inactive | inactive | inactive | Active | inactive | inactive | Non-toxic | inactive | inactive | Non-toxic | Non-toxic | inactive | inactive | Non-toxic | Non-toxic | inactive | Non-toxic | inactive | Activity (Rattus norvegicus [8]): inactive |
| CCCC(CCC)C(=O)Nc1ccc(S(N)(=O)=O)cc1 |  |  |  |  |  |  |  |  |  |  |  |  |  |  |  |  |  |  |  |  | ED50 (Rattus norvegicus [22]): 21 mg/kg |
| CCCC(C(=O)Nc1ccc(S(N)(=O)=O)cc1)C(C)(C)C (centres undefined) | inactive | Non-toxic | inactive | inactive | inactive | inactive | inactive | inactive | Non-toxic |  | inactive | Non-toxic | Non-toxic | inactive | inactive | Non-toxic | Non-toxic | inactive | Non-toxic | inactive | Activity (Rattus norvegicus [23]): inactive; Activity (Rattus norvegicus [8]): inactive; Activity (Mus musculus [24]): inactive; Activity (Rattus norvegicus [25]): inactive |
| CC1(C)C(C(=O)Nc2ccc(S(N)(=O)=O)cc2)C1(C)C |  |  |  |  |  |  |  |  |  |  |  |  |  |  |  |  |  |  |  |  | ED50 (Rattus norvegicus [22]): 26 mg/kg |
| CC(C)C(C(=O)Nc1ccc(S(N)(=O)=O)cc1)C(C)(C)C (centres undefined) | inactive | Non-toxic | inactive | inactive | inactive | Active | inactive | inactive | Non-toxic | inactive | inactive | Non-toxic | Non-toxic | inactive | inactive | Non-toxic | Non-toxic |  | Non-toxic | inactive | Activity (Rattus norvegicus [23]): inactive; Ratio TD50/ED50 (Rattus norvegicus [26]): >27.7; Activity (Rattus norvegicus [8]): inactive; ED50 (Rattus norvegicus [22]): 18 mg/kg; Activity (Mus musculus [24]): Active |
| CC(C)C(C(=O)Nc1ccc(S(N)(=O)=O)cc1)C(C)C | inactive | Non-toxic | inactive | inactive | inactive | inactive | inactive | inactive | Non-toxic | inactive | inactive | Non-toxic | Non-toxic | inactive | inactive | Non-toxic | Non-toxic | inactive | Non-toxic | inactive | Activity (Rattus norvegicus [23]): inactive; Activity (Rattus norvegicus [8]): inactive; Activity (Mus musculus [24]): inactive |
| CC1(C)C(C(=O)Nc2nnc(S(N)(=O)=O)s2)C1(C)C |  |  |  |  |  |  |  |  |  |  |  |  |  |  |  |  |  |  |  |  | Ratio TD50/ED50 (Rattus norvegicus [26]): >50 |
| CCCC(CCC)C(=O)Nc1nnc(S(N)(=O)=O)s1 |  |  |  |  |  |  |  |  |  |  |  |  |  |  |  |  |  |  |  |  | Ratio TD50/ED50 (Rattus norvegicus [26]): >50 |
| CC(C)(C)C(=O)NCc1ccc(S(N)(=O)=O)cc1 | inactive | Non-toxic | inactive | inactive | inactive | inactive | inactive | inactive | Non-toxic |  |  | Non-toxic | Non-toxic | inactive | inactive | Non-toxic | Non-toxic | inactive |  | inactive | Activity (Mus musculus [24]): inactive |
| CC(C)(C)CC(=O)NCc1ccc(S(N)(=O)=O)cc1 | inactive | Non-toxic | inactive | inactive | inactive | Active | inactive | inactive | Non-toxic | inactive | inactive | Non-toxic | Non-toxic | inactive | inactive | Non-toxic | Non-toxic | inactive | Non-toxic | inactive |  |
| CCC(C)C(CC)C(=O)Nc1ccc(S(N)(=O)=O)cc1 (centres undefined) |  | Non-toxic | inactive | inactive | inactive | Active | inactive | inactive | Non-toxic | inactive | inactive | Non-toxic | Non-toxic | inactive | inactive | Non-toxic | Non-toxic |  | Non-toxic | inactive | Activity (Rattus norvegicus [23]): Active; Activity (Mus musculus [24]): Active |
| CCC(C)C(C(=O)Nc1ccc(S(N)(=O)=O)cc1)C(C)C (centres undefined) | inactive | Non-toxic | inactive | inactive | inactive | inactive | inactive | inactive | Non-toxic | inactive | inactive | Non-toxic | Non-toxic | inactive | inactive | Non-toxic | Non-toxic | inactive | Non-toxic | inactive | Activity (Rattus norvegicus [23]): inactive; Activity (Mus musculus [24]): inactive; Activity (Rattus norvegicus [25]): inactive |
| CCC(CC)C(=O)NCCc1ccc(S(N)(=O)=O)cc1 | inactive | Non-toxic | inactive | inactive | Active | Active | inactive | inactive | Non-toxic |  |  | Non-toxic | Non-toxic | inactive | inactive | Non-toxic | Non-toxic | inactive | Non-toxic | inactive |  |
